Measured values taken from ChEMBL document CHEMBL1156237, “Antiviral activity of benzimidazole derivatives. II. Antiviral activity of 2-phenylbenzimidazole derivatives” (Bioorg Med Chem, 2010).
Activity calls are given as the source filed them. Unless noted, the calls are words filed in the database; no cut-off is given here.

Assays:
[1] = Cytotoxicity against african green monkey Vero cells; type: cell-based; conditions: chlorocebus sabaeus
Outline: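 Vero 76 monolayers exposed to serial compound dilutions, run in parallel on the same 24-well plates as the plaque-reduction assays. CC50 is the concentration reducing viability of mock-infected cells by 50%.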

[2] = Cytotoxicity against BHK cells after 48 to 96 hrs by MTT assay; type: cell-based, Mesocricetus auratus; conditions: hamster
Outline: (§1)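 Cell seeding: MDBK at 6 × 10^5 cells/mL in MEM-E with 10% horse serum and 1 mM Na pyruvate; BHK at 1 × 10^6 cells/mL in MEM-E with 10% FBS. Serial compound dilutions, 37 °C, 5% CO2. Viability of mock-infected cells by MTT after 48–96 h; CC50 is the concentration reducing viability by 50%.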

[3] = test system: Respiratory syncytial virus; experiment: Antiviral activity against RSV A2 infected in african green monkey Vero cells after 5 days by plaque reduction assay; type: functional, organism-based
Outline: (§2)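 Plaque reduction assay. Vero 76 cells at 2 × 10^5/well, grown overnight to confluence in D-MEM with 10% FBS. Infected 2 h with 50–100 PFU/well, unadsorbed virus removed. Overlay of D-MEM with 1% inactivated FBS and 0.75% methylcellulose, with or without serial compound dilutions. Incubated at 37 °C for 3 days (HSV-1 KOS, CVB-2 Ohio-1) or 5 days (RSV A2). Fixed and stained with crystal violet in 50% ethanol; plaques counted; EC50 by linear regression.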

[4] = test system: Yellow fever virus; experiment: Antiviral activity against Yellow fever virus 17D infected in BHK cells assessed as protection from virus-induced cytopathogenicity after 3 to 4 days by MTT method; type: functional, organism-based
[5] = test system: Vaccinia virus; experiment: Antiviral activity against Vaccinia virus Elstree-Lister infected in african green monkey Vero cells after 3 days by plaque reduction assay; type: functional, organism-based; conditions: Orthopoxvirus vaccinia
[6] = test system: Mammalian orthoreovirus 1; experiment: Antiviral activity against Reovirus 1 3651 infected in BHK21 cells assessed as protection from virus-induced cytopathogenicity after 3 to 4 days by MTT method; type: functional, organism-based; conditions: BHK-21
[7] = test system: Poliovirus 1; experiment: Antiviral activity against Polio virus type1 Sabin strain Chat infected in african green monkey Vero cells after 2 days by plaque reduction assay; type: functional, organism-based, Human poliovirus 1 strain Sabin; conditions: Enterovirus C, 48 h
[8] = test system: Bovine viral diarrhea virus 1; experiment: Antiviral activity against Bovine viral diarrhea virus NADL infected in MDBK cells assessed as protection from virus-induced cytopathogenicity after 3 to 4 days by MTT method; type: functional, organism-based, Bovine viral diarrhea virus 1-NADL; conditions: Bovine viral diarrhea virus isolates and strains, MDBK
Outline: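 Cytopathogenicity protection assay. MDBK cells at 3 × 10^4/well, grown overnight to confluence. Infected with BVDV NADL at m.o.i. 0.01 in MEM-E with 0.5% inactivated FBS, 1 mM Na pyruvate and 1% kanamycin. Serial compound dilutions added after 1 h. After 3–4 days at 37 °C, viability read by MTT; EC50 is the concentration giving 50% protection.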

[9] = test system: Human immunodeficiency virus 1; experiment: Antiviral activity against HIV1 3B infected in human MT4 cells assessed as protection from virus-induced cytopathogenicity after 4 days by MTT method; type: functional, organism-based
Outline: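 MT-4 cells, 1 × 10^4/well in RPMI with or without serial compound dilutions, infected with HIV-1 IIIB, 100 CCID50 (m.o.i. 0.01). Protection from virus-induced cytopathogenicity read by MTT.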

[10] = Cytotoxicity against human MT4 cells after 96 hrs by MTT assay; type: cell-based; conditions: MT4 cells
Outline: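 Exponentially growing MT-4 cells at 1 × 10^5 cells/mL in RPMI-1640 with 10% FCS, exposed to serial compound dilutions at 37 °C, 5% CO2. Viability by MTT after 96 h; CC50 is the concentration reducing viability of mock-infected cells by 50%.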

[11] = test system: Vesicular stomatitis virus; experiment: Antiviral activity against VSV Indiana lab infected in african green monkey Vero cells after 2 days by plaque reduction assay; type: functional, organism-based
[12] = test system: Coxsackievirus B2; experiment: Antiviral activity against Human coxsackievirus B2 Ohio-1 infected in african green monkey Vero cells after 3 days by plaque reduction assay; type: functional, organism-based, Coxsackievirus B2 (strain Ohio-1); conditions: Enterovirus B, Vero, 72 h; outline: as §2
[13] = Cytotoxicity against MDBK cells after 48 to 96 hrs by MTT assay; type: cell-based, Bos taurus; conditions: cattle, MDBK cells; outline: as §1
[14] = test system: Human alphaherpesvirus 1; experiment: Antiviral activity against HSV1 KOS infected in african green monkey Vero cells after 3 days by plaque reduction assay; type: functional, organism-based; conditions: Human alphaherpesvirus 1, KOS, 72 h; outline: as §2

SMILES	CC50 [1] [µM]	CC50 [2] [µM]	Activity [3]	EC50 [4] [µM]	Activity [5]	Activity [6]	EC50 [7] [µM]	EC50 [8] [µM]	Activity [9]	CC50 at 96 h [10] [µM]	Activity [11]	EC50 [12] [µM]	CC50 [13] [µM]	EC50 [14] [µM]
O=C(CCl)Nc1ccc(-c2nc3cc(C(F)(F)F)ccc3n2C23CC4CC(CC(C4)C2)C3)cc1	> 100	51	inactive	> 51	inactive	inactive	> 100	> 18	inactive	0.3	inactive	> 100	18	> 100
CN1CCN(CC(=O)Nc2ccc(-c3nc4cc(C(F)(F)F)ccc4n3C)cc2)CC1	> 100	16	inactive	7	inactive	inactive	41	15	inactive	22	inactive	19	44	> 100
Cn1c(-c2ccc(NC(=O)CN3CCSCC3)cc2)nc2cc(C(F)(F)F)ccc21	> 100	> 100	inactive	46	inactive	inactive	> 100	8	inactive	10	inactive	22	> 100	> 100
O=C(CN1CCN(c2ccccc2)CC1)Nc1ccc(-c2nc3cc(C(F)(F)F)ccc3n2C23CC4CC(CC(C4)C2)C3)cc1	> 100	> 100	inactive	> 100	inactive	inactive	> 100	> 100	inactive	> 100	inactive	27	> 100	> 100
Cn1c(-c2ccc(NC(=O)CN3CCCCC3)cc2)nc2cc(C(F)(F)F)ccc21	> 100	> 100	inactive	> 100	inactive	inactive	> 100	6	inactive	9	inactive	32	100	> 100
Cn1c(-c2ccc(NC(=O)CN3CCOCC3)cc2)nc2cc(C(F)(F)F)ccc21	> 100	> 100	inactive	> 100	inactive	inactive	> 100	> 100	inactive	≥ 100	inactive	> 100	> 100	> 100
CCC(=O)Nc1ccc(-c2nc3cc(C(F)(F)F)ccc3n2C)cc1	> 100	> 100	inactive	> 100	inactive	inactive	> 100	> 100	inactive	8	inactive	> 100	> 100	> 100
CC(=O)Nc1ccc(-c2nc3cc(C(F)(F)F)ccc3n2C2CCCCC2)cc1	30	15	inactive	> 15	inactive	inactive	> 30	> 17	inactive	24	inactive	9	17	> 30
